{"data": "Measured values of several laboratories", "target": "Eukaryotic elongation factor 2 kinase (EEF2K, Homo sapiens, UniProt O00418)", "Residues used in one study (O00418 1-725)": "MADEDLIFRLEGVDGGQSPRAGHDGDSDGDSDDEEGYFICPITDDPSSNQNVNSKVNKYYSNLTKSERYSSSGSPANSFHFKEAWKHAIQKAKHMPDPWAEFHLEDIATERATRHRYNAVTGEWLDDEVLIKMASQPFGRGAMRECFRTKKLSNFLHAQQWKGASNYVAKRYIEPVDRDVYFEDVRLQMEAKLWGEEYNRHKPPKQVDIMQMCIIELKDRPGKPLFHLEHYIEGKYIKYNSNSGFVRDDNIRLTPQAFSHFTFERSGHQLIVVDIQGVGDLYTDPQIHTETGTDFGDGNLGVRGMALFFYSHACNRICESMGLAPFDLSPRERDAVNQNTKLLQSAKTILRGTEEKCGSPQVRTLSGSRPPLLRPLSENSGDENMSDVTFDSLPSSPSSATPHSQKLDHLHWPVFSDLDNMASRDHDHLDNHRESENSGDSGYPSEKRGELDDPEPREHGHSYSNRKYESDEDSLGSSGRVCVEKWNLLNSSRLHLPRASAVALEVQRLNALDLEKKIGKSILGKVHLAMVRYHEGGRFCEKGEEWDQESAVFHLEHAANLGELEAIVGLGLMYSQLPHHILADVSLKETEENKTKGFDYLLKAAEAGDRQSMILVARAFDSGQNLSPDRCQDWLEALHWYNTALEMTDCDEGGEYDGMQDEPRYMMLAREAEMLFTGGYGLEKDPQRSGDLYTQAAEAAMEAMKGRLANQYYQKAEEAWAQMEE", "note": "Compare with care: the assays were run in different laboratories."}
{"Compound": "N#CC1c2c([nH]c3c(Cl)c(Cl)ccc23)C(=O)NC12CCCCC2 (racemic)", "assay": "thermal stability, DSF", "conditions": "10 µM", "measurement": "ΔTm", "value": "-0.1 °C"}
{"Compound": "CNC(=O)c1cc(Oc2ccc(NC(=O)Nc3ccc(Cl)c(C(F)(F)F)c3)cc2)ccn1", "assay": "enzyme activity, inhibitor", "conditions": "10 µM", "measurement": "inhibition", "value": "-8%"}
{"Compound": "COc1cc(Nc2cnc(C#N)c(O[C@H](C)CN(C)C)n2)ncc1-c1cnn(C)c1", "assay": "enzyme activity, inhibitor, radiometric", "conditions": "1 µM", "measurement": "remaining activity", "value": "94%"}
{"Compound": "CCN(CC)CCNC(=O)c1c(C)[nH]c(/C=C2\\C(=O)Nc3ccc(F)cc32)c1C", "assay": "enzyme activity, inhibitor", "conditions": "0.3 µM", "measurement": "inhibition", "value": "-15%"}
{"Compound": "FC(F)c1nc2ccccc2n1-c1nc(N2CCOCC2)nc(N2CCOCC2)n1", "assay": "enzyme activity, inhibitor", "conditions": "10 µM", "measurement": "remaining activity", "value": "96%"}
{"Compound": "CC/C(=N\\NC(=O)NCc1cccc(O)c1)c1ccc(O)c(C)c1O", "assay": "enzyme activity, inhibitor", "conditions": "0.1 µM", "measurement": "inhibition", "value": "1.1%"}
{"Compound": "CNc1cc(Oc2cc(C(=O)Nc3cc(N4CCN(C)CC4)cc(C(F)(F)F)c3)ccc2C)ncn1", "assay": "target engagement in cells, inhibitor, chemoproteomics", "test system": "Huh-7", "conditions": "1 µM", "measurement": "inhibition", "value": "-99.1%"}
{"Compound": "CC(C)(C)c1nc(-c2cccc(NS(=O)(=O)c3c(F)cccc3F)c2F)c(-c2ccnc(N)n2)s1", "assay": "enzyme activity, inhibitor, radiometric", "conditions": "1 µM", "measurement": "remaining activity", "value": "93%"}
{"Compound": "COc1cc(Cl)c(C(=O)N[C@@H](CN[C@H]2CC[C@@H](N)CC2)Cc2ccc(C#N)cc2)cc1-c1ccc(CN[C@H](C)c2ccc(C)cc2)o1", "assay": "enzyme activity, inhibitor", "conditions": "1 µM", "measurement": "remaining activity", "value": "80%"}
{"Compound": "CCN1CCN(Cc2ccc(NC(=O)c3ccc(C)c(Oc4ccnc5[nH]ccc45)c3)cc2C(F)(F)F)CC1", "assay": "target engagement in cells, inhibitor, chemoproteomics", "test system": "A-375", "conditions": "0.5 µM", "measurement": "inhibition", "value": "0.084%"}
{"Compound": "Cn1c2c(c3ccccc31)C(C#N)C(C)(C)NC2=O (stereo not shown)", "assay": "thermal stability, DSF", "conditions": "10 µM", "measurement": "ΔTm", "value": "0 °C"}
{"Compound": "COc1cc2ncnc(Nc3ccc(Oc4ccccc4)c(C)c3C)c2cc1OC", "assay": "enzyme activity, inhibitor", "conditions": "1 µM", "measurement": "inhibition", "value": "1%"}
{"Compound": "CN1CCC2(CC1)NC(=O)c1c(c3ccc(Cl)c(Cl)c3n1C)C2C#N (racemic)", "assay": "thermal stability, DSF", "conditions": "10 µM", "measurement": "ΔTm", "value": "-0.1 °C"}
{"Compound": "Nc1nc(NC2CCCCC2)sc1C(=O)c1ccccc1", "assay": "enzyme activity, inhibitor", "conditions": "10 µM", "measurement": "remaining activity", "value": "89%"}
{"Compound": "Cn1c2c(c3ccc(Cl)c(Cl)c31)C(C#N)C1(CCNCC1)NC2=O (racemic)", "assay": "thermal stability, DSF", "conditions": "10 µM", "measurement": "ΔTm", "value": "0 °C"}
{"Compound": "Cc1cnc(NC2CCOCC2)nc1-n1cnc(C(=O)NC(CN)c2cc(F)cc(Cl)c2)c1 (stereo not shown)", "assay": "enzyme activity, inhibitor, radiometric", "conditions": "1 µM", "measurement": "remaining activity", "value": "108%"}
